# Arrestin-AP2 inh: inhibitors of beta-arrestin/AP2 binding, primary screen, biochemical, GPCR trafficking, flow cytometry; beta-arrestin 1 C-terminal peptide binding to AP2 beta2-adaptin appendage (human); FITC-arrestin peptide / GST-AP2 beads; AP2 beta2 appendage carries R879A mutation; inhibition, % at 10 µM; 340,000 compounds, 0.31% hits;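 active means inhibition above a set limit, near 3 SD of compounds lacking own fluorescence, cut at about 54% in these data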;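 further: plate controls were DMSO wells for no effect and 5 µM unlabelled arrestin peptide for full effect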
#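 System: GST-AP2 R879A glutathione beads. Medium: PBS with 0.05% Tween 20 and 0.1% BSA. Also added: FITC-arrestin peptide, 50 nM. Incubation: 12 min plus 1 h, RT. Measured by: high-throughput flow cytometry of beads, ex 488, em 535 nm. Evaluation: percent drop in bead-associated FITC signal.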
# Myeloid diff 2: induction of myeloid progenitor differentiation, primary screen, cell-based, flow cytometry, MLPCN library | ER-HoxA9 myeloid progenitors, lysozyme-GFP differentiation | calls only at 10 µM | 360,000 compounds, 1% hits | AID 624256, 2012;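 active means normalized GFP-positive differentiation at or above the plate's own cutoff, the solvent-only control mean plus 3 SD; inconclusive means no clear call, values can overlap the other calls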;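 further: cells exposed to compound for four days before flow analysis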
# ABCB6 inh MLPCN: ABCB6 transporter inhibitors, primary screen, K562-ABCB6 cells, flow cytometry, MLPCN library | 360,000 compounds, 0.19% hits | K562-ABCB6 porphyrin accumulation, 1 h; stronger effect = lower value | ATP-binding cassette sub-family B member 6 (Homo sapiens), Q9NP58 | fluorescence ratio to DMSO, % at 10 µM;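 active means fluorescence ratio to DMSO below 75%, the collection mean minus 3 SD; inconclusive means too few cells collected in the well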;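 further: signal is porphyrin accumulated inside mitochondria; 100% equals median channel fluorescence of DMSO control wells; lower ratio means ABCB6 inhibition with less porphyrin fluorescence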
# CendR NRP1 mod: modulators of CendR peptide binding to NRP-1, primary screen, biochemical, fluorescence polarization, uHTS; inhibition, % at 25 µM; 360,000 compounds, 0.85% hits; AID 602438, 2012; FAM-RPARPAR peptide binding to NRP-1; Neuropilin-1 (Homo sapiens), O14786;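 active means inhibition or corrected inhibition above about 18%, plus a signal ratio from 0.5 to 1.5, limit read from the data, passing the limit was not always enough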
# ATG4B inhibitor: ATG4B protease inhibitors, primary screen, biochemical, fluorescence, uHTS; Cysteine protease ATG4B (Homo sapiens), Q9Y4P1; ATG4B cleavage of LC3-PLA2, NBD-HPC fluorescence, 1 h; inhibition, % at 8.33 µM; 340,000 compounds, 0.51% hits; in the data active means inhibition above about 40%
# Target sequence (Q9Y4P1 whole entry, looked up): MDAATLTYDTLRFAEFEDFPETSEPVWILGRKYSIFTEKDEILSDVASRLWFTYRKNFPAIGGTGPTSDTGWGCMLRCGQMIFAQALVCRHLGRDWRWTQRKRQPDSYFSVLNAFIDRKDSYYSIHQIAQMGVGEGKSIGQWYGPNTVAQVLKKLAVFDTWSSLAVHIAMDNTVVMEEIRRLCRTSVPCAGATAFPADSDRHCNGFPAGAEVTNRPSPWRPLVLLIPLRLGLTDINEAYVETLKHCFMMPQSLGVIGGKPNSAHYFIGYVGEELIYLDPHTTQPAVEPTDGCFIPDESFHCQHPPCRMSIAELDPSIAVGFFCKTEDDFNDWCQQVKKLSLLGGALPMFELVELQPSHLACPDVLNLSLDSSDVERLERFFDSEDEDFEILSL
# Granule exo inh: LAMP-1 surface exposure blockers, TALL-104 cells – cell-based, flow cytometry, MLPCN library, primary screen. AID 651702, 2012. inhibition, % at 10 µM. 360,000 compounds, 0.66% hits. TALL-104 LAMP-1 surface exposure; cells stimulated with thapsigargin and PMA;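 active means inhibition above about 55%, limit read from the data; inconclusive means no clear call, values can overlap the other calls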
# * hit, by the source's call; i = inactive; u = inconclusive; x = no result given; + = active, no number. Most compounds without a hit are left out; they make up all but 3.3% or so of the library.
SMILES,Arrestin-AP2 inh,Myeloid diff 2,ABCB6 inh MLPCN,CendR NRP1 mod,ATG4B inhibitor,Granule exo inh
O=P(O)(Oc1ccccc1)OC(c1ccccc1)C(F)(F)F (stereo not drawn),14.1,i,108.0,3.6,-2.4,4.9
CC[C@@H](CO)NC(=O)[C@@H]1C=C2c3cccc4[nH]cc(c34)C[C@H]2N(C)C1,34.6,i,99.0,74.4,-1.8,1.2
Cn1cc(C(=O)OCC(=O)Nc2ccccc2)c2ccccc21,-11.1,i,95.0,21.3*,-18.8,-1.0
CC(C)(C)c1ccc(O)c(N=Cc2c(O)ccc3ccccc23)c1,-20.7,+,598.0,-3.6,0.8,29.0
CCn1nc(-c2ccccc2)nc2c(=O)n(C)c(=O)nc1-2,25.9,u,102.0,-0.9,80.5*,51.5
CN(C)CC(C(=O)Cc1ccccc1)c1ccccc1 (stereo not drawn),-8.9,u,106.0,-6.5,6.2,3.9
COC(=O)C1=C(C(=O)OC)SC2(S1)C(C(=O)OC)=C(C(=O)OC)Sc1c2ssc1=O,31.4,u,106.0,10.6,2.5,100.1*
COC(=O)C1=C(c2ccccc2)C[C@@H]2CC[C@H]1N2C,-4.6,i,95.0,25.0*,-7.6,-1.7
Cc1ccc(-n2c(O)c(/C=N/N3CCCCC3c3cccnc3)c(=O)[nH]c2=S)cc1 (stereo not drawn),-11.9,i,102.0,-73.1,1.8,7.8
Cc1cc(OCC(=O)N2CCN(CC(=O)N3CCOCC3)CC2)c(C(C)C)cc1Cl,-9.3,i,99.0,2.5,1.3,-0.5
CC(C)C(=O)NC(Oc1ccccc1Cl)C(Cl)(Cl)Cl (stereo not drawn),32.4,i,96.0,-4.5,4.5,0.7
O=c1c2ccccc2nc(/C=C/c2ccc3c(c2)OCO3)n1-c1ccccc1,2.6,i,100.0,1.0,38.6,0.1
C=CCn1cc(C=C2C(=O)NC(=O)NC2=O)c2ccccc21,-6.6,+,154.0,-35.3,-1.1,-5.6
COc1cc(/C=C/c2nc3ccccc3c(=O)n2-c2ccc(O)cc2)ccc1O,-6.3,+,135.0,-63.9,-24.9,23.4
C#CC1(O)CCC2C3CCC4=C/C(=N/OCC(=O)NCC(=O)NC(C(=O)O)C(C)C)CC[C@]4(C)C3CC[C@@]21C (stereo partly drawn),-4.7,i,102.0,-0.6,-2.5,3.6
Cc1ccc(N2C(=O)NC(=O)/C(=C\C=C\c3ccco3)C2=O)cc1C,27.5,+,92.0,-162.2,8.4,58.6*
CC(=O)N1CCN(CC(=O)Nc2ccc(C#N)c(Cl)c2)CC1,-11.6,i,103.0,4.0,-5.1,-4.9
Cn1cc(C(=O)OCC(=O)Nc2ccccc2Cl)c2ccccc21,-7.8,i,92.0,9.0,-14.5,6.2
CN1CCN(c2ccc([N+](=O)[O-])c(Sc3ccccn3)c2)CC1,14.1,i,90.0,27.8*,-11.3,0.0
CCN(CC)c1nc2c(C)cccn2c(=O)c1C=C1C(=O)NC(=O)NC1=O,35.1,i,38.0*,5.1,-2.7,0.5
C=CCn1c(O)c(C(CC)=NCCC2=CCCCC2)c(=O)[nH]c1=O,-1.7,i,96.0,29.8*,6.9,1.8
CCN1CC=C(c2c[nH]c3ccccc23)CC1,-2.2,+,101.0,30.6*,-5.5,-0.4
O=C1CC=C2C3CC4N(CCC45c4cc(O)c(O)cc4N1C25)CC3=CCBr (stereo not drawn),44.8,i,87.0,25.8*,9.9,7.0
C[C@@H]1CN([C@@H](C)CO)C(=O)CCCn2nncc2CO[C@H]1CN(C)C(=O)Oc1cccc2ccccc12,x,i,92.0,4.7,x,-2.4
COC(=O)C1CN(C#N)N(c2ccc(Cl)cc2)C12c1ccccc1-c1ccccc12 (stereo not drawn),1.6,u,90.0,-12.8,0.8,69.0*
SMILES,Arrestin-AP2 inh,Myeloid diff 2,ABCB6 inh MLPCN,CendR NRP1 mod,ATG4B inhibitor,Granule exo inh
CCc1ccc(N2C(=O)NC(=O)/C(=C\c3cccn3CCOc3ccc(C(C)C)cc3)C2=O)cc1,0.1,i,99.0,36.5*,-7.0,0.6
COC(=O)C1=C(c2cccc(OC)c2OC)C[C@@H]2CC[C@H]1N2C(=O)N1CCC(C)CC1,-5.6,i,102.0,0.2,-0.9,-1.5
O=C1NCN(c2ccccc2)C12CCN(C(c1cccc3ccccc13)c1nnnn1C1CCCC1)CC2 (stereo not drawn),x,i,95.0,2.3,x,-1.8
CCC(CO)NC(=O)C1C=C2c3cccc4[nH]cc(c34)CC2N(C)C1 (stereo not drawn),24.9,i,105.0,49.1*,-1.2,-2.5
CCCCCn1c(=O)c(C(=O)Nc2cnccn2)c(O)c2ccccc21,-3.6,x,94.0,-3.6,-6.5,-1.5
Cc1cc(OCC(=O)NCc2ccncc2)c2c3c(c(=O)oc2c1)CCCC3,-5.2,i,101.0,17.3,-4.8,0.2
c1ccc2c(NC3=NCCS3)cccc2c1,-1.8,i,93.0,26.5*,-9.0,0.3
O=C(O)CC1OCC=C2CN3CCC45C6=CC(=O)C(=O)C([N+](=O)[O-])=C6NC4C1C2CC35 (stereo not drawn),-6.4,i,99.0,25.2*,7.3,3.3
OC(c1cccc(Cl)c1)(c1cccc(Cl)c1)C1CN2CCC1CC2 (stereo not drawn),0.7,i,99.0,40.4*,8.0,-2.5
Cc1ccc(N2C(=O)CC(=O)NC2=O)c(C)c1,30.9,i,95.0,3.3,0.1,1.2
CCOC(=O)c1c(-n2c(C)cc(/C=C3\C(=O)NC(=O)N(C)C3=O)c2C)sc2c1CCCC2,6.9,i,94.0,-15.9,26.8,56.9*
CCCNC(=O)N1[C@H]2CC[C@@H]1C(C(=O)OC)=C(c1ccc(C(C)=O)cc1)C2,7.8,i,98.0,9.4,-2.9,-22.2
CC(C)C[C@H]1C(=O)N2CCC[C@H]2[C@]2(O)O[C@](NC(=O)[C@@H]3C=C4c5cccc6[nH]cc(c56)C[C@H]4N(C)C3)(C(C)C)C(=O)N12,21.3,i,143.0,46.3,-13.3,-0.4
Cc1ccc(OCCn2cccc2/C=C2/C(=O)NC(=O)N(Cc3ccco3)C2=O)cc1,-4.0,i,103.0,-57.2,9.1,3.5
Cc1c(NP(=O)(C(C)(C)C)C(C)(C)C)c(=O)n(-c2ccccc2)n1C,-3.3,i,102.0,21.1*,-11.9,0.2
CSCCC(c1nnnn1C1CCCCC1)N1CCC2(CC1)C(=O)NCN2c1ccccc1 (stereo not drawn),x,i,93.0,23.7*,x,0.4

# Bioassay records as filed in PubChem BioAssay.
